Source: paper PMC2898448 (The Journal of Biological Chemistry, 2010)
“Also recorded” adds a separate entry of the source. No end group written: not given here. *: point of attachment. pNA = O=[N+]([O-])c1ccc(N*)cc1; Cbz = O=C(OCc1ccccc1)*

Legend:
[1] = cited from earlier work; for side effects (in words): ref [18], [19]; for duration of action (in words): reference not given
[2] = test system: apPEP (WT Aeromonus punctata PEP); test: apPEP enzyme kinetics with chromogenic/fluorescent substrate Z-Gly-Pro-pNA; assay type: biochemical
Method in brief: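 Free pNA was read […] to give initial velocities. Km came from a Lineweaver-Burk plot over 31–500 μM substrate. kcat/Km was taken as Vo/SoEo at two or more substrate concentrations.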

DPP4 = settings: ref [64]; cited from earlier work
PEP = settings: ref [9]; cited from earlier work
[3] = test system: apPEP (WT and D622N crystals); test: Crystal soaking with zPP; assay type: binding, Aeromonus punctata
Method in brief: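 Native full-length WT or D622N apPEP (E. coli-expressed, Ni-affinity purified, thrombin-cleaved, SEC) crystallized at 14 °C with 20 mM MES pH 6.5 and PEG. Crystals were cryoequilibrated 1–2 days at 4 °C, soaked overnight at 4 °C, then glutaraldehyde vapour cross-linked for 4 h at 4 °C. Data were collected at 100 K; structures solved by molecular replacement, with inhibitor placed from difference maps.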

N#C[C@@H]1CCCN1C(=O)CNC12CC3CC(CC(O)(C3)C1)C2 [Galvus]
side effects (in words) [1]: no significant negative side effects | duration of action (in words) [1]: act transiently

N[C@@H](CC(=O)N1CCn2c(nnc2C(F)(F)F)C1)Cc1cc(F)c(F)cc1F [Januvia]
side effects (in words) [1]: no significant negative side effects | duration of action (in words) [1]: act transiently

Cbz-Gly-Pro-pNA
kcat ([2]; 20 mM Tris-HCl (pH 8), 100 mM NaCl, 34 °C): 505 s⁻¹ | kcat/Km ([2]; from initial rates, kcat/Km = Vo/SoEo, substrate 16–62 μM, pH 8, 34 °C): 623000 M⁻¹ s⁻¹

IP10: DPP4 substrate
cleavage efficiency by DPP4 relative to GLP1 (in words) (DPP4): even higher efficiency than GLP1

angiotensin I-II
cleavage by PEP (in words) (PEP): Cleavage

benzyloxy-carbonyl-prolyl-prolinal [zPP]
contact with catalytic Ser538 (in words) ([3]; D622N-zPP structure): makes van der Waals contact with the aldehyde group of the inhibitor | conformational change induced by inhibitor (in words) ([3]; preformed native crystals soaked with 10 mM zPP overnight at 4 °C): inducing a conformational change from opened (red) to closed (blue) states; also recorded: induces large scale interdomain closure

bradykinin: cleaved by PEP (RPPGFSPFR; Bradykinin; UniProt P01042 381-389, looked up)
cleavage by PEP (in words) (PEP): Cleavage

gastrin-releasing peptide 3–27: DPP4 substrate (LPAGGGTVLTKMYPRGNHWAVGHLM; ends and bridges not checked; UniProt P07492 26-50, looked up, fragment)
cleavage efficiency by DPP4 relative to GLP1 (in words) (DPP4): even higher efficiency than GLP1

neuropeptide Y: involved in neurogenic inflammation and blood pressure regulation
cleavage efficiency by DPP4 relative to GLP1 (in words) (DPP4): even higher efficiency than GLP1

stromal cell-derived factor 1α
cleavage efficiency by DPP4 relative to GLP1 (in words) (DPP4): even higher efficiency than GLP1

B1: Mig: DPP4 substrate (protein, UniProt Q07325 23-125, looked up)
C-X-C motif chemokine 9: TPVVRKGRCSCISTNQGTIHLQSLKDLKQFAPSPSCEKIEIIATLKNGVQTCLNPDSADVKELIKKWEKQVSQKKKQKNGKKHQKKKVLKVRKSQRSRQKKTT
cleavage efficiency by DPP4 relative to GLP1 (in words) (DPP4): even higher efficiency than GLP1

B2: interferon-inducible T cell α: DPP4 substrate (protein, UniProt O14625 22-94, looked up)
C-X-C motif chemokine 11: FPMFKRGRCLCIGPGVKAVKVADIEKASIMYPSNNCDKIEVIITLKENKGQRCLNPKSKQARLIIKKVERKNF
cleavage efficiency by DPP4 relative to GLP1 (in words) (DPP4): even higher efficiency than GLP1

B3: monocyte-derived chemokine: DPP4 substrate (protein, UniProt O00626 25-93, looked up)
C-C motif chemokine 22: GPYGANMEDSVCCRDYVRYRLPLRVVKHFYWTSDSCPRPGVVLLTFRDKEICADPRVPWVKMILNKLSQ
cleavage efficiency by DPP4 relative to GLP1 (in words) (DPP4): even higher efficiency than GLP1
